ChEMBL document CHEMBL4257498, “Antitumor effects of melanin from Lachnum YM226 and its derivative in H22 tumor-bearing mice” (Medchemcomm, 2018)
The source made the active and inactive calls. No cut-off for these calls is given here.

What was measured:
[1] = system: Mus musculus; test: Decrease in leukocyte infiltration in Kunming mouse implanted with mouse H22 cells at 50 to 200 mg/kg, ig once daily for 12 days measured at 24 hrs post last dose by hematoxylin and eosin staining based microscopic method; assay type: functional, organism-based
Outline: (§1)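 H22 cells given 0.2 mL of 1 × 10^6 cells per mL subcutaneously in the right axilla. Treatment began on day 3, […]. Dosing was intragastric in saline, once daily for 12 days, n = 10 per group. Mice were killed 24 h after the last dose. Tumors were fixed in buffered neutral 10% formalin, paraffin-embedded, cut at 4 μm, HE-stained and examined by light microscopy at 400×.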

[2] = system: Mus musculus; test: Immunostimulatory activity in Kunming mouse implanted with mouse H22 cells assessed as increase in serum IL-2 level at 50 mg/kg, ig once daily for 12 days measured at 24 hrs post last dose by ELISA; assay type: functional, organism-based
Outline: (§2)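 Serum came from H22 sc tumor-bearing mice dosed intragastrically once daily for 12 days, collected 24 h after the last dose from the orbital plexus (3000g, 10 min, stored at –80 °C). IL-2, IL-6, TNF-α, IFN-γ, VEGF and bFGF were measured by commercial ELISA kits following the manufacturer's protocol.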

[3] = system: Mus musculus; test: Decrease in tumor hemorrhage in Kunming mouse implanted with mouse H22 cells at 50 to 200 mg/kg, ig once daily for 12 days measured at 24 hrs post last dose by hematoxylin and eosin staining based microscopic method; assay type: functional, organism-based; outline: as §1
[4] = system: Mus musculus; test: Immunostimulatory activity in Kunming mouse implanted with mouse H22 cells assessed as increase in serum TNFalpha level at 200 mg/kg, ig once daily for 12 days measured at 24 hrs post last dose by ELISA; assay type: functional, organism-based; outline: as §2
[5] = system: Mus musculus; test: Immunostimulatory activity in Kunming mouse implanted with mouse H22 cells assessed as increase in serum IL-2 level at 200 mg/kg, ig once daily for 12 days measured at 24 hrs post last dose by ELISA; assay type: functional, organism-based; outline: as §2
[6] = system: Mus musculus; test: Toxicity in Kunming mouse implanted with mouse H22 cells assessed as increase in body weight at 50 mg/kg, ig once daily for 12 days measured every 3 days during compound dosing; assay type: organism-based; conditions: in vivo, po
Outline: (§3)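 H22 sc tumor-bearing mice were dosed intragastrically once daily for 12 days (0.2 mL, n = 10). Mice were weighed every three days and doses adjusted accordingly. Body weight gain = (final – initial body weight)/initial body weight.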

[7] = system: Mus musculus; test: Hepatotoxicity in Kunming mouse implanted with mouse H22 cells assessed as increase in serum AST level at 50 to 200 mg/kg, ig once daily for 12 days measured at 24 hrs post last dose; assay type: toxicity, organism-based; conditions: in vivo, po
Outline: (§4)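 Mice bore sc H22 tumors and received intragastric doses once daily for 12 days (n = 10). Blood was drawn from the orbital venous plexus 24 h after the last dose. It was allowed to clot and centrifuged at 3000g for 10 min, and the serum was stored at –80 °C. AST, ALT, CRE, BUN and UA were measured with commercial kits.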

[8] = system: Mus musculus; test: Decrease in serum bFGF level in Kunming mouse implanted with mouse H22 cells at 50 to 200 mg/kg, ig once daily for 12 days measured at 24 hrs post last dose by ELISA; assay type: functional, organism-based; outline: as §2
[9] = system: Mus musculus; test: Immunostimulatory activity in Kunming mouse implanted with mouse H22 cells assessed as increase in serum IFNgamma level at 200 mg/kg, ig once daily for 12 days measured at 24 hrs post last dose by ELISA; assay type: functional, organism-based; outline: as §2
[10] = system: Mus musculus; test: Renal toxicity in Kunming mouse implanted with mouse H22 cells assessed as increase in serum CRE level at 50 to 200 mg/kg, ig once daily for 12 days measured at 24 hrs post last dose; assay type: organism-based; conditions: in vivo, po; outline: as §4
[11] = system: H22; test: Antitumor activity against mouse H22 cells implanted in Kunming mouse assessed as decrease in hepatoma cell density at 200 mg/kg, ig once daily for 12 days measured at 24 hrs post last dose by hematoxylin and eosin staining based microscopic method; assay type: functional, organism-based; outline: as §1
[12] = system: H22; test: Antitumor activity against mouse H22 cells implanted in Kunming mouse assessed as tumor growth inhibition administered ig once daily for 12 days measured at 24 hrs post last dose; assay type: functional
Outline: (§5)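 Sc H22 implant (0.2 mL, 1 × 10^6 cells per mL, right axilla). Intragastric dosing started 3 days later, once daily for 12 days in 0.2 mL; saline control; 10 mice per group. Tumors were excised and weighed 24 h after the last dose. Inhibition rate = (1 – mean treated tumor weight/mean model tumor weight) × 100%. Caliper volume taken every 2 days as A × B2/2.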

[13] = system: Mus musculus; test: Toxicity in Kunming mouse implanted with mouse H22 cells assessed as increase in body weight at 200 mg/kg, ig once daily for 12 days measured every 3 days during compound dosing; assay type: organism-based; conditions: in vivo, po; outline: as §3
[14] = system: Mus musculus; test: Decrease in serum VEGF level in Kunming mouse implanted with mouse H22 cells at 50 to 200 mg/kg, ig once daily for 12 days measured at 24 hrs post last dose by ELISA; assay type: functional, organism-based; outline: as §2
[15] = system: Mus musculus; test: Immunosuppressive effect in Kunming mouse implanted with mouse H22 cells assessed as liver index at 50 mg/kg, ig once daily for 12 days measured at 24 hrs post last dose (reference value: 4.17 +/- 0.68%); assay type: ADME, organism-based; conditions: in vivo, po
[16] = system: Mus musculus; test: Immunosuppressive effect in Kunming mouse implanted with mouse H22 cells assessed as liver index at 200 mg/kg, ig once daily for 12 days measured at 24 hrs post last dose (reference value: 4.17 +/- 0.68%); assay type: ADME, organism-based; conditions: in vivo, po
[17] = system: H22; test: Antitumor activity against mouse H22 cells implanted in Kunming mouse assessed as necrotic and apoptotic region at 50 to 200 mg/kg, ig once daily for 12 days measured at 24 hrs post last dose by hematoxylin and eosin staining based microscopic method; assay type: functional, organism-based; outline: as §1
[18] = system: Mus musculus; test: Immunostimulatory activity in Kunming mouse implanted with mouse H22 cells assessed as increase in serum IL-6 level at 50 mg/kg, ig once daily for 12 days measured at 24 hrs post last dose by ELISA; assay type: functional, organism-based; outline: as §2
[19] = system: Mus musculus; test: Immunosuppressive effect in Kunming mouse implanted with mouse H22 cells assessed as thymus index at 50 mg/kg, ig once daily for 12 days measured at 24 hrs post last dose (reference value: 0.13 +/- 0.06%); assay type: ADME, organism-based; conditions: in vivo, po
[20] = system: Mus musculus; test: Renal toxicity in Kunming mouse implanted with mouse H22 cells assessed as increase in serum UA level at 50 to 200 mg/kg, ig once daily for 12 days measured at 24 hrs post last dose; assay type: organism-based; conditions: in vivo, po; outline: as §4
[21] = system: Mus musculus; test: Immunosuppressive effect in Kunming mouse implanted with mouse H22 cells assessed as spleen index at 200 mg/kg, ig once daily for 12 days measured at 24 hrs post last dose (reference value: 0.54 +/- 0.09%); assay type: ADME, organism-based; conditions: in vivo, po
[22] = system: Mus musculus; test: Immunostimulatory activity in Kunming mouse implanted with mouse H22 cells assessed as increase in serum IL-6 level at 200 mg/kg, ig once daily for 12 days measured at 24 hrs post last dose by ELISA; assay type: functional, organism-based; outline: as §2
[23] = system: Mus musculus; test: Immunosuppressive effect in Kunming mouse implanted with mouse H22 cells assessed as spleen index at 50 mg/kg, ig once daily for 12 days measured at 24 hrs post last dose (reference value: 0.54 +/- 0.09%); assay type: ADME, organism-based; conditions: in vivo, po
[24] = system: H22; test: Antitumor activity against mouse H22 cells implanted in Kunming mouse assessed as tumor growth inhibition at 200 mg/kg, ig once daily for 12 days measured at 24 hrs post last dose relative to control; assay type: functional; conditions: H22, po, read-out: TGI; outline: as §5
[25] = system: Mus musculus; test: Hepatotoxicity in Kunming mouse implanted with mouse H22 cells assessed as increase in serum ALT level at 50 to 200 mg/kg, ig once daily for 12 days measured at 24 hrs post last dose; assay type: toxicity, organism-based; conditions: in vivo, po; outline: as §4
[26] = system: H22; test: Antitumor activity against mouse H22 cells implanted in Kunming mouse assessed as decrease in nuclear to cytoplasmic ratio at 50 to 200 mg/kg, ig once daily for 12 days measured at 24 hrs post last dose by hematoxylin and eosin staining based microscopic method; assay type: functional, organism-based; outline: as §1
[27] = system: Mus musculus; test: Renal toxicity in Kunming mouse implanted with mouse H22 cells assessed as increase in serum BUN level at 50 to 200 mg/kg, ig once daily for 12 days measured at 24 hrs post last dose; assay type: organism-based; conditions: in vivo, po; outline: as §4
[28] = system: H22; test: Antitumor activity against mouse H22 cells implanted in Kunming mouse assessed as tumor growth inhibition at 50 mg/kg, ig once daily for 12 days measured at 24 hrs post last dose relative to control; assay type: functional; conditions: H22, po, read-out: TGI; outline: as §5
[29] = system: Mus musculus; test: Immunosuppressive effect in Kunming mouse implanted with mouse H22 cells assessed as thymus index at 200 mg/kg, ig once daily for 12 days measured at 24 hrs post last dose (reference value: 0.13 +/- 0.06%); assay type: ADME, organism-based; conditions: in vivo, po

## COc1c(O)cc2cc(C(=O)O)n(C)c2c1C1=c2cc(C(=O)O)[nH]c2=C(Cc2cc(C(=O)O)[nH]c2C(=O)O)C(=O)C1=O
[1]
  Activity: Active
[2]
  Activity: Active
[3]
  Activity: Active
[4]
  Activity: Active
[5]
  Activity: Active
[6]
  Activity: 8.2 g
[7]
  Activity: Non-Toxic
[8]
  Activity: Active
[9]
  Activity: Active
[10]
  Activity: Non-Toxic
[11]
  Activity: Active
[12]
  TGI: Dose-dependent effect
[13]
  Activity: 7.56 g
[14]
  Activity: Active
[15]
  Activity_index: 3.72%
[16]
  Activity_index: 3.79%
[17]
  Activity: Active
[18]
  Activity: Active
[19]
  Activity_index: 0.15%
[20]
  Activity: Non-Toxic
[21]
  Activity_index: 0.48%
[22]
  Activity: Active
[23]
  Activity_index: 0.48%
[24]
  inhibition in vivo at 200 mg/kg: 35%
[25]
  Activity: Non-Toxic
[26]
  Activity: Active
[27]
  Activity: Non-Toxic
[28]
  inhibition in vivo at 50 mg/kg: 32.3%
[29]
  Activity_index: 0.16%
